{"source": "ChEMBL document CHEMBL4364301", "about": "(Eur J Med Chem, 2019)", "format_in_all_cases": "functional", "key": {"[1]": {"system": "LNCaP", "experiment": "Antiproliferative activity against human LNCAP cells assessed as reduction in cell growth incubated for 96 hrs by propidium iodide based 2D monolayer assay", "in_short": "(§1)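 After 24 h recovery, compound in medium or medium alone (control wells) was added at 10 half-log concentrations from 0.0032 to 100 µM, in triplicate, with at most 0.3% DMSO. After 96 h, wells were PBS-washed, stained with 7 µg/ml PI and 0.1% Triton X-100, and fluorescence read at 530/620 nm. IC50 came from a 4-parameter fit, geometric mean.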"}, "[2]": {"system": "VCaP", "experiment": "Antiproliferative activity against human VCaP cells assessed as reduction in cell growth incubated for 96 hrs by propidium iodide based 2D monolayer assay", "in_short": "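VCaP cells in RPMI 1640 with 10% FCS at 37 °C, 5% CO2, seeded 4,000–20,000 cells/well and left 24 h before dosing. Compounds from DMSO stocks were diluted in half-log steps in medium, 10 concentrations 0.0032–100 μM, triplicate wells, max 0.3% DMSO. After 96 h, cells were washed, stained with 7 μg/ml propidium iodide plus 0.1% Triton X-100 for 1–2 h at room temperature, and fluorescence read at ex 530/em 620 nm.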"}, "[3]": {"system": "DU-145", "experiment": "Antiproliferative activity against human DU145 cells assessed as reduction in cell growth incubated for 96 hrs by propidium iodide based 2D monolayer assay", "settings": "DU-145, 96 h", "in_short": "as §1"}, "[4]": {"system": "CWR22R", "experiment": "Antiproliferative activity against human 22Rv1 cells assessed as reduction in cell growth incubated for 96 hrs by propidium iodide based 2D monolayer assay", "settings": "22Rv1, 96 h", "in_short": "as §1"}}}
{"molecule": "CC(O)(CSc1cccc(S(F)(F)(F)(F)F)c1)C(=O)Nc1ccc([N+](=O)[O-])c(C(F)(F)F)c1", "note": "(racemic)", "values": [{"measurement": "IC50", "setting": "[1]", "value": 8.6, "unit": "µM"}, {"measurement": "IC50", "setting": "[2]", "value": 9.8, "unit": "µM"}, {"measurement": "IC50", "setting": "[3]", "value": 13.9, "unit": "µM"}, {"measurement": "IC50", "setting": "[4]", "value": 8.8, "unit": "µM"}]}
